ChEMBL document CHEMBL1123307, “Peptides as receptor selectivity modulators of opiate pharmacophores” (J Med Chem, 1986)
Counter-ions that a name gives are not always drawn. Residues, ends and D or L forms follow the SMILES beside them. *: point of attachment. X2 = O=C(N/N=C1/CC[C@@]2(O)[C@H]3Cc4ccc(O)c5c4[C@@]2(CCN3CC2CC2)[C@H]1O5)*; X1 = CN1CC[C@]23c4c5ccc(O)c4O[C@H]2/C(=N\NC(=O)*)CC[C@@]3(O)[C@H]1C5

How the values were obtained:
[1] = biological target: Kappa-type opioid receptor (Cavia porcellus, UniProt P41144); experiment: Binding affinity against Opioid receptor kappa 1 of guinea pig brain membranes using 1 nM of (-)-[3H]ethylketazocine as radioligand
In short: (§1)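 Incubations in 50 mM Tris buffer, pH 7.4, with 100 mM NaCl and bacitracin (50 μg/mL).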

Mu-type opioid receptor = Mu-type opioid receptor (Cavia porcellus, UniProt P97266); experiment: Binding affinity against Opioid receptor mu 1 of guinea pig brain membranes using 0.5 nM of [3H]naloxone as radioligand; in short: as §1
Mu-type opioid receptor, sequence (P97266 whole entry): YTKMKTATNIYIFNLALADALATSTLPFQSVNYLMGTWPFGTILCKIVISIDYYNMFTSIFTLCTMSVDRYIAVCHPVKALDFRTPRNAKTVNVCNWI

Kappa-type opioid receptor, sequence (P41144 whole entry): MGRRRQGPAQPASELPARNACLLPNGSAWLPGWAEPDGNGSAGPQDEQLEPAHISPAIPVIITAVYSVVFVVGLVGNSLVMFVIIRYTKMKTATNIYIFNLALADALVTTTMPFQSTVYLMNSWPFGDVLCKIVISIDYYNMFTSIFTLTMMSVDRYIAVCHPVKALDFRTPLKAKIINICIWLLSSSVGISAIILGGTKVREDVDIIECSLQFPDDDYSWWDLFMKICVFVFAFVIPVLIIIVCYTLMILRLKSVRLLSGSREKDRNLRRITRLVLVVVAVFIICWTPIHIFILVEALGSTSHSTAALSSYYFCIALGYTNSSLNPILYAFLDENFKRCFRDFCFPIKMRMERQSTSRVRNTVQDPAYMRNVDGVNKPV

SMILES | Ki [1] [nM] | Ki (Mu-type opioid receptor) [nM]
CC(C)CC(NC(=O)C(Cc1ccccc1)NC(=O)N/N=C1/CC[C@@]2(O)C3Cc4ccc(O)c5c4C2(CCN3C)[C@H]1O5)C(=O)O (some centres undefined) | 96 | 14.8
CC(C)CC(NC(=O)C(Cc1ccccc1)NC(=O)N/N=C1/CC[C@@]2(O)C3Cc4ccc(O)c5c4C2(CCN3CC2CC2)[C@H]1O5)C(=O)O (some centres undefined) | 2.8 | 0.76
CC[C@H](C)[C@H](NC(=O)[C@H](CCCNC(=N)N)NC(=O)[C@H](CCCNC(=N)N)NC(=O)[C@H](CC(C)C)NC(=O)[C@H](Cc1ccccc1)NC(=O)CNC(=O)CNC(=O)[C@@H](N)Cc1ccc(O)cc1)C(=O)OC | 40 | 340
CC[C@H](C)[C@H](NC(=O)[C@H](CCCN=C(N)N)NC(=O)[C@H](CCCN=C(N)N)NC(=O)[C@H](CC(C)C)NC(=O)[C@H](Cc1ccccc1)NC(=O)N/N=C1/CC[C@@]2(O)[C@H]3Cc4ccc(O)c5c4[C@@]2(CCN3C)[C@H]1O5)C(=O)OC (X1-FLRRI-OMe) | 9.8 | 15.5
CC[C@H](C)[C@H](NC(=O)[C@H](CCCN=C(N)N)NC(=O)[C@H](CCCN=C(N)N)NC(=O)[C@H](CC(C)C)NC(=O)[C@H](Cc1ccccc1)NC(=O)N/N=C1/CC[C@@]2(O)[C@H]3Cc4ccc(O)c5c4[C@@]2(CCN3CC2CC2)[C@H]1O5)C(=O)OC (X2-FLRRI-OMe) | 2.2 | 2.3
NC(=O)N/N=C1/CC[C@@]2(O)C3Cc4ccc(O)c5c4C2(CCN3CC2CC2)[C@H]1O5 (some centres undefined) [NALTREXONE SEMICARBAZONE] | 2.6 | 0.48
CN1CCC23c4c5ccc(O)c4O[C@H]2/C(=N\NC(N)=O)CC[C@@]3(O)C1C5 (some centres undefined) [OXYMORPHONE SEMICARBAZONE HYDROCHLORIDE] | 179 | 14.5
